In the library only some 3.5% were active in any assay of this set; here they are far more common.
MrgX1 PAM = positive allosteric modulators of MrgX1, primary screen, HEK293 cells, Fluo-4 calcium flux. AID 588675, 2011. 310,000 compounds, 0.63% hits. Mas-related G-protein coupled receptor member X1 (Homo sapiens), Q96LB2. B-score at 10 µM. FDSS; hits give high values;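 active = plate-corrected calcium response at least 3 library SD above typical, normal starting fluorescence, not activating the receptor alone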;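 note: compound read alongside a low EC10 to EC30 dose of BAM8-22 agonist; peak minus trough fluorescence over baseline measured at the second addition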
Target sequence (Q96LB2 whole entry, looked up): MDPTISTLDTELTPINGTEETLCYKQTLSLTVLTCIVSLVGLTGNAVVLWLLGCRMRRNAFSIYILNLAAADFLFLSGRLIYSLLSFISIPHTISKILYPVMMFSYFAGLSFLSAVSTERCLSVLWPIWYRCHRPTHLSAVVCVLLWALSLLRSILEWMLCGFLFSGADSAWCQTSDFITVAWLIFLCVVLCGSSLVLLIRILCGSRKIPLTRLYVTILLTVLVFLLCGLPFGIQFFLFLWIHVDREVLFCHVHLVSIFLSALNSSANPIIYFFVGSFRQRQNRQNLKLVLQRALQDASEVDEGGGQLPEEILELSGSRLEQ
RGS4 act = RGS4 potentiators or activators, primary screen, cell-based, HEK293 M3R inducible RGS4, calcium flux; B-score at 10 µM; carbachol calcium flux Fluo4; hits give low values; 310,000 compounds, 0.92% hits;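 active = B-score of the integrated calcium signal more than 4 SD below the library mean, with starting fluorescence not abnormally high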;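 note: negative B-score means reduced calcium response which marks RGS4 activation or potentiation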
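Detection: kinetic calcium fluorescence imaging with Fluo4-AM dye, 2 µM / Material: HEK293 cells with stable M3R and inducible RGS4 / Schedule: recording 10 s baseline at 1 Hz, 100 s post-agonist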
MrgX1 ag = agonists of human MrgX1 receptor, primary screen, HEK293 cells, Fluo-4 calcium flux; Fluo-4 calcium fluorescence, agonist mode; hits give high values; B-score at 10 µM; 310,000 compounds, 0.44% hits; AID 588627, 2011;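 active = calcium response B-score plate-corrected fluorescence ratio at least 3 library SD, with starting fluorescence B-score inside 5 SD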
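Material: HEK293 cells stably expressing human MrgX1 receptor | Quantity: 15,000 cells per well | Times: Cells plated overnight, dye loaded 0.5 h 37 °C, 0.5 h room temperature | Measured by: Kinetic Fluo-4 NW fluorescence of intracellular calcium | Control set: Positive and negative controls per plate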
MrgX1 antagonist = antagonists of human MrgX1 receptor, primary screen, HEK293 cells, Fluo-4 calcium flux. B-score at 10 µM. 310,000 compounds, 1.3% hits. AID 588676, 2011. Mas-related G-protein coupled receptor member X1 (Homo sapiens), Q96LB2. BAM8-22 antagonism; hits give low values;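 active = calcium-response B-score plate-corrected more than 3 library SD below zero, starting fluorescence within 5 deviations, no agonist response on first addition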;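 note: peak minus trough fluorescence over baseline after final BAM8-22 challenge near maximal dose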
RGS4 inh = RGS4 inhibitors, primary screen, cell-based, HEK293 M3R inducible RGS4, calcium flux. AID 463165, 2010. Fluo-4 calcium flux; hits give high values; triggered by carbachol at its EC20. 310,000 compounds, 0.45% hits. B-score at 10 µM. Regulator of G-protein signaling 4 (Homo sapiens), P49798;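 active = B-score, a plate-corrected calcium signal, over three deviations above library mean, with baseline fluorescence within five deviations of library mean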;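 note: RGS4 expression induced by doxycycline in cells with stable M3 receptor; B-score is computed from the integrated fluorescence ratio over baseline after carbachol; higher B-score means a larger calcium signal and so more RGS4 inhibition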
* marks the source's active call; other numbers are inactive results; i = inactive; / = no result shown.

SMILES	MrgX1 PAM	RGS4 act	MrgX1 ag	MrgX1 antagonist	RGS4 inh
Cc1cccc(CC(=O)Nc2sc(C(C)C)cc2C(=O)N2CCOCC2)c1	i	i	i	i	i
O=C(CSc1nnc(-c2ccc(F)cc2)o1)N1CCCC1	i	i	i	i	i
COc1ccccc1N1CCN(C2CCN(C3CCC(c4ccccc4)CC3)CC2)CC1 (stereo not given)	9.1*	i	i	i	i
CCOC(=O)c1ccc(/C=C2/C=C(c3ccccc3)N(c3ccc(Cl)c(C(=O)O)c3)C2=O)cc1	i	i	40*	i	i
COc1ccccc1C(C)NC(=O)c1ccccc1SCC(=O)N1CCCC1 (stereo not given)	i	i	i	i	i
CC(Oc1ccc(-c2ccccc2)c(F)c1)c1ccn(S(=O)(=O)c2ccc(Br)cc2)n1 (stereo not given)	i	i	i	-5.7*	i
O=C(O)c1ccc(/C=N/NC(=O)C2CC2(c2ccccc2)c2ccccc2)cc1 (stereo not given)	i	i	i	-5.7*	i
C#CCOCCOCCOCCNc1nc(N2CCN(C(=O)CCCCCCCCCCNC(=O)[C@H]([C@@H](C)CC)n3cc(CCCCN=C(N)N)nn3)CC2)nc(N2CCN(C(=O)CCCCCCCCCCNC(=O)[C@H](CCCCN)n3cc(C)nn3)CC2)n1	i	/	122*	i	/
COc1ccc(CCN(Cc2cc3cc(C)cc(C)c3nc2Cl)C(=O)C2CC2)cc1	i	-7.2*	i	i	i
Cc1ccccc1CN1CCN(C(=O)c2cc(-c3ccncc3)nc3ccccc23)CC1	i	-7.1*	i	i	i
c1cc2c3c(cccc3c1)NC1(CCCCCC1)N2	i	i	i	i	i
C#CCOCCOCCOCCNc1nc(N2CCN(C(=O)CCCCCCCCCCNC(=O)Cn3cc(C[C@@H](C)O)nn3)CC2)nc(N2CCN(C(=O)CCCCCCCCCCNC(=O)[C@@H]([C@H](C)CC)n3cc(CCCCCN)nn3)CC2)n1	6.9*	/	i	i	/
COc1ccc(CNC(=O)C(C#N)c2nc3ccccc3nc2N2CCCC2)cc1 (stereo not given)	i	i	i	-5.1*	i
COc1cccc(/C=C/C(=O)OCC(=O)NCCc2ccccc2)c1	i	i	i	i	i
CC1=NN(c2ccccc2)C(=O)/C1=C/c1cccs1	i	i	i	i	i
CCN(CC)CCC(C)OC(c1ccccc1)c1ccccc1 (stereo not given)	i	-8.7*	i	i	i
Cc1ccc(-c2c[n+](CC(=O)OCc3ccccc3)c3n2CCC3)cc1	i	i	i	i	i
Cc1ccc(/C(O)=C/C(=O)C(=O)NC23CC4CC(CC(C4)C2)C3)cc1	i	i	i	i	i
CC1CN(S(=O)(=O)c2cc(C(=O)NCCC3=CCCCC3)ccc2Cl)CC(C)O1 (stereo not given)	i	i	i	i	i
CCOC(=O)COc1nc(-c2ccc(C)cc2)cc(-c2ccco2)c1C#N	i	i	i	i	i
Cc1ccc(-c2nc3ccc([N+](=O)[O-])cc3[nH]2)cc1	i	i	i	i	i
O=C(C1CC(=O)N(c2ccc(F)cc2)C1)N1CCCCCC1 (stereo not given)	i	i	i	i	i
Cc1ccc(C(NC(=O)N2CCCC2)C(Cl)Cl)cc1F (stereo not given)	i	i	i	-4.8*	i
CCc1noc(C)c1C(=O)Nc1nc(-c2ccc(OC)c(OC)c2)cs1	i	i	i	i	i
O=C1CC(c2ccco2)CC(O)=C1C=NCC1CCNCC1 (stereo not given)	i	-7.8*	i	i	i
SMILES	MrgX1 PAM	RGS4 act	MrgX1 ag	MrgX1 antagonist	RGS4 inh
C=C1C(=O)O[C@H]2[C@H]1[C@@H](O)CC(=C)[C@@H]1CC(=O)[C@@H](C)[C@H]21	i	i	i	i	6.7*
COc1ccccc1C(=O)N/C(=C\c1cn(S(=O)(=O)N(C)C)c2ccccc12)C(=O)N1CCOCC1	i	i	i	i	i
O=C(/C=C/c1ccco1)NC(=S)Nc1ccccn1	18*	i	i	i	i
O=C(Nc1nc(-c2ccccc2)cs1)c1ccc(N2CCOCC2)c([N+](=O)[O-])c1	i	i	i	-7.4*	i
CC1CN(S(=O)(=O)c2ccc(C(=O)Nc3nnc(-c4ccc5c(c4)CCCC5)o3)cc2)CC(C)O1 (stereo not given)	i	-7.3*	i	i	i
O=C(CN1C(=O)/C(=C/c2ccccc2)Sc2ccccc21)NCCCN1CCOCC1	i	i	i	i	i

Compound activity as filed in PubChem.
